Rows were chosen to be rich in hits. Some 3.2% of all compounds tested hit in one or more screens of this group.
JMJD2C inh – blocks human GASC-1 demethylase activity; GST-JMJD2C(1-420) H3K9me3 demethylation, DELFIA europium; inhibition, % at 2.35 µM; hit rate 0.069% among 330,000;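 active = more than half of a compound's replicate wells show inhibition beyond 50%, single wells judged on their own value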;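 also: signal counts dimethyl H3K9 product captured on neutravidin plate; 0% = median of DMSO wells and 100% = 0.3 times that DMSO median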
DAX1 inh-1 – NR0B1 (DAX1) inhibition; P51843; HEK293 Gal4-DAX1 luciferase reporter, luminescence; hit rate 0.99% among 340,000; inhibition, % at 6.75 µM;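 active = inhibition above the mean over all tested compounds plus 3 SD, cut at about 4.2% in these data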;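 also: 0% = DAX1-transfected cells with DMSO and 100% = empty-vector control cells with DMSO; inhibition shows as a rise in luminescence from relieved DAX1 repression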
Target sequence (P51843 207-470 limits assumed): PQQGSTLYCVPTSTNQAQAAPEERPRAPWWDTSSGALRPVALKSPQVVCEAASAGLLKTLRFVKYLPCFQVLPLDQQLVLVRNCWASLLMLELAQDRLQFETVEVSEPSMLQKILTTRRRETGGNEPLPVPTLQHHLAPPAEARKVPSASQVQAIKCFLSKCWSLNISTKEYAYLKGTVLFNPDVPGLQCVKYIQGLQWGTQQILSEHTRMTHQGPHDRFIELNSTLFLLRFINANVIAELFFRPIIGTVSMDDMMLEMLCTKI
SMARCA2 act – SMARCA2 function activation, primary screen; hit rate 1% among 370,000; activation, % at 9.1 µM; MG213 cells, MMTV-luciferase reporter, dexamethasone, overnight; in the data active = activation above about 7.8%;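 also: 0% = vehicle wells and 100% = reference activator wells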
NR2E3 ag-1 – human photoreceptor-specific nuclear receptor agonism; Q9Y5X4; CHO-S Gal4-NCOR/VP16-NR2E3 two-hybrid, luciferase; inhibition of corepressor binding, % at 3.98 µM; hit rate 0.35% among 360,000; AID 602229;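 active = inhibition above the mean of all tested compounds plus 3 SD, cut at about 70% in these data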;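 also: 0% = DMSO with NR2E3 transfected cells and 100% = cells lacking NR2E3 construct; higher means lower luciferase signal from less NR2E3 corepressor binding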
Target sequence (Q9Y5X4 whole entry, looked up, the tested form may be a part): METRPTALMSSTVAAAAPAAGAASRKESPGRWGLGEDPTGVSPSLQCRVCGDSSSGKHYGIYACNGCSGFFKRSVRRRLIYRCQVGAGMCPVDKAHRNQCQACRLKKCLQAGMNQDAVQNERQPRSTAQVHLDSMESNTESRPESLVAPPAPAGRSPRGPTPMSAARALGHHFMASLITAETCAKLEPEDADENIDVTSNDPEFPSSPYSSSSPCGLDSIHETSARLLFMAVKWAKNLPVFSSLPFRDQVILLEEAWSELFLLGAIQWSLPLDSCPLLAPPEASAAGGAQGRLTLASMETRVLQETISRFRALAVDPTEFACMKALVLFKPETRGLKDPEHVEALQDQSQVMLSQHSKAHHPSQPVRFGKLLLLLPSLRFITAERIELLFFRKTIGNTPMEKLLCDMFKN
NR2E3 ag-2 – activates human photoreceptor nuclear receptor NR2E3. Q9Y5X4. GST-NR2E3/biotin-RetCOR TR-FRET, 1536-well. inhibition of corepressor binding, % at 4.78 µM. hit rate 0.12% among 320,000;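 active = percent inhibition above the cutoff of mean plus 3 SD of all tested compounds, set per screening campaign, cut at about 20% in these data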;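 also: 0% = DMSO wells and 100% = biotin wells as full block of FRET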
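System: GST-tagged NR2E3 plus biotinylated RetCOR corepressor; Buffer or medium: pH 7.5 Tris-based buffer; Probe or stimulus: RetCOR corepressor, biotinylated, 7 nM; Doses: compound at 4.8 µM, single dose; Schedule: 5 h incubation at 4 °C; Technique: time-resolved FRET; Evaluation: percent inhibition of TR-FRET ratio; Replication: one well per compound, singlicate testing.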
DAX1 inh-2 – inhibitors of DAX1 repression of SF-1 activated StAR promoter | hit rate 1.1% among 370,000 | inhibition, % at 6.8 µM | HEK293T StAR-luciferase reporter, SF-1/DAX-1 repression relief;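 active = inhibition above the mean over all tested compounds plus 3 SD, cut at about 3.6% in these data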;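 also: 0% = DAX-1 cells with DMSO and 100% = cells lacking DAX-1 with DMSO; higher inhibition means more luminescence from relief of DAX-1 repression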
DAX1 inh confirm – NR0B1 (human) inhibition, confirmation; HEK293T StAR-promoter luciferase reporter, SF-1/DAX-1 repression; hit rate 87% among 2,400; inhibition, % at 6.8 µM; shares compounds with DAX1 inh-2;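 active = inhibition above the average of every tested compound plus 3 SD, cut at about 3.8% in these data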;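 also: 0% = DAX-1 cells with DMSO and 100% = no DAX-1 control cells with DMSO; active compounds raise luminescence by relieving repression of the StAR reporter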
SF1 AF2mut Luc – counter-screen for DAX1 inhibitors: nonselective inhibitors with SF-1 AF2 mutant; shares compounds with DAX1 inh-2; HEK293 StAR-luciferase, luminescence; inhibition, % at 6.8 µM; hit rate 78% among 2,400; AID 652136;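 active = inhibition above the mean of all tested compounds plus 3 SD, cut at about 3% in these data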;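 also: 0% = DAX-1 transfected cells with DMSO and 100% = cells without DAX-1 with DMSO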
Active calls of the source: *; ? = inconclusive; nt = not tested or not shown.

SMILES	JMJD2C inh	DAX1 inh-1	SMARCA2 act	NR2E3 ag-1	NR2E3 ag-2	DAX1 inh-2	DAX1 inh confirm	SF1 AF2mut Luc
Nc1nn(-c2cccc(F)n2)cc1-c1ccccc1	16	2	5	-168	nt	4.6*	12*	3.7*
C(=N\Nc1nc2ccccc2s1)/c1cccs1	2	3	1	-176	-5	7.0*	18*	12*
Cc1ccc(S(=O)(=O)N2CCCC(C(=O)Nc3c(C)n(C)n(-c4ccccc4)c3=O)C2)cc1C (stereo not drawn)	nt	nt	6	nt	nt	-1	nt	nt
O=C(Cc1ccccc1)NC1CCCCN(Cc2cccc(Cl)c2)C1=O (stereo not drawn)	nt	nt	-6	nt	nt	1	nt	nt
Nc1nc(-c2ccccc2)nc2sc3c(c12)CCCC3	-3	2	1	-164	-2	8.3*	17*	6.5*
Cc1cccnc1NC(=O)COc1ccc2c(c1)CCC2	6	0	2	3	0	6.1*	4.7*	2
COc1ccc(C(=O)N/N=C/c2ccccn2)cc1	nt	0	-1	-63	nt	4.5*	6.6*	4.1*
CC(C)(C)c1ccc(-c2nnc(N)s2)cc1	-2	3	2	-149	-1	5.0*	11*	7.0*
CCOC(=O)c1ccc(NC(=O)N2CCCCCC2)cc1	11	0	5	-134	2	5.0*	14*	8.0*
O=C(NCc1ccccc1)Nc1ccccc1C(=O)N1CCCC1	nt	nt	-4	nt	nt	1	nt	nt
COc1ccc(/C=C/S(=O)(=O)NCc2ccccc2)c(CNC(=O)OC(C)(C)C)c1	nt	nt	-2	nt	nt	-1	nt	nt
O=C(Nc1ccc2c(c1)OCO2)c1cc(C2CC2)on1	-11	3	5	-123	6	7.0*	13*	7.8*
C(=N\Nc1nc2ccccc2s1)/c1ccco1	1	-1	0	-151	2	6.7*	18*	8.2*
COc1ccc(C(=O)/C=C/Nc2cccc(O)c2)cc1	-5	-1	7	-137	-2	6.0*	14*	8.1*
Cc1ccc(CSc2nnc(-c3cc(-c4ccc(F)cc4)n[nH]3)n2N)cc1	nt	nt	-6	nt	nt	0	nt	nt
O[C@H](COc1ccc(C(F)(F)F)cc1)CN1CCC(C(O)(c2ccccc2)c2ccccc2)CC1	nt	nt	-5	nt	nt	2	nt	nt
Nc1c(C(=O)Nc2ccc3c(c2)OCCO3)nnn1Cc1cccc(Br)c1	-3	4	4	23	3	9.3*	9.0*	5.9*
O=C(NC1CCCC1)C1CCCN1C(=O)Nc1ccccc1Cl (stereo not drawn)	-4	-1	-3	9	1	0	nt	nt
Cc1cc(C(=O)COC(=O)c2ccc(Cl)c(S(N)(=O)=O)c2)c(C)n1C1CC1	6	1	3	-62	-1	8.0*	8.3*	5.4*
Fc1ccc(/C=N/NC2=Nc3cccc4cccc2c34)cc1	-4	3	4	-169	-1	5.2*	10*	8.4*
COc1ccccc1CCn1cnc(-c2ccccc2)c1CC(C)C	nt	nt	-8	nt	nt	-4	nt	nt
CC(=O)c1cccc(-c2ccnc3c2CC(C(=O)NCc2ccccc2)O3)c1 (stereo not drawn)	nt	nt	5	26	nt	4.8*	12*	-7
Cc1ccsc1C(=O)NNC(=O)C1CCCCC1C(=O)O (stereo not drawn)	21	2	2	-138	0	6.2*	4.0*	1
CC(=O)c1ccc(NC(=S)N2CCCC2)cc1	2	1	0	-10	nt	5.1*	3	2
O=C(CCC(=O)N1CCN(c2ccc(F)cc2)CC1)c1ccc(Cl)cc1	-16	0	-3	22	2	0	nt	nt
SMILES	JMJD2C inh	DAX1 inh-1	SMARCA2 act	NR2E3 ag-1	NR2E3 ag-2	DAX1 inh-2	DAX1 inh confirm	SF1 AF2mut Luc
CCCCCn1nnnc1C1(C)CCCC(=O)N1Cc1ccco1 (stereo not drawn)	nt	nt	-2	nt	nt	0	nt	nt
Cc1ccc(NC(=O)CNC(=O)c2sc3ccccc3c2Cl)nc1	?	3	3	-4	-5	4.6*	4.8*	3.4*
COc1cc(/C=C2\CC/C(=C\c3cc(OC)c(OC)c(OC)c3)C2=O)cc(OC)c1OC	-3	0	0	-4	0	0	nt	nt
O=C(CSc1nc2ccccc2nc1N1CCOCC1)N1CCN(S(=O)(=O)c2cccc([N+](=O)[O-])c2)CC1	nt	nt	1	nt	nt	0	nt	nt
COc1ccc(NC(=O)c2ccc(Br)o2)cc1	9	1	6	-79	3	1	nt	nt
COc1ccc2nc(SCC(=O)/C(C#N)=C(\C)N)[nH]c2c1	-3	1	7	-117	4	4.8*	14*	8.8*
OC(c1ccccc1)c1nc(-c2cc3ccccc3o2)cs1 (stereo not drawn)	nt	nt	4	-97	nt	6.9*	11*	6.4*
CCOC(=O)c1cc(-c2cccc(O)c2)oc1C	nt	nt	6	-101	nt	6.2*	3.8*	3.2*
CCOC(=O)C(C)Sc1nc(-c2cccs2)ccc1C#N (stereo not drawn)	12	1	-4	-25	6	0	nt	nt
Oc1ccc(C=NNc2nc3ccccc3s2)c(O)c1	nt	3	0	-150	nt	2	nt	nt
Cc1ccc(NC(=O)CSc2nc(C)cc(=O)[nH]2)c(C)c1	nt	nt	-2	nt	nt	0	nt	nt
COc1ccc(CCNS(=O)(=O)c2c(C)n[nH]c2C)cc1	nt	nt	-3	nt	nt	0	nt	nt
O=C(COC(=O)c1cc(S(=O)(=O)N2CCCCC2)ccc1N1CCOCC1)c1ccccc1Cl	nt	0	-2	-34	nt	-1	nt	nt
COc1ccccc1C(=O)O/N=C(\N)c1ccc(Cl)cc1	1	2	6	-95	-2	5.0*	1	3
C=CCNc1nc(NCc2ccc(NC(C)=O)cc2)c2sc(-c3ccccc3)cc2n1	nt	nt	-1	-84	nt	6.4*	7.8*	5.7*
O=C(CCc1ccccc1)N[C@H]1[C@H](OC(=O)c2ccco2)CCC[C@@]12C(=O)N(Cc1ccccc1)c1ccccc12	nt	nt	-1	nt	nt	-1	nt	nt
O=C(O)c1cccc(-c2noc(-c3cccc(Cl)c3)n2)c1	15	-2	5	-223	-1	2	nt	nt
Clc1ccc(OCc2nc(-c3ccncc3)no2)c(Br)c1	3	4	2	-178	5	5.9*	12*	8.5*
CC(=O)c1cc(-c2cccc(C#N)c2)c(=O)n2c1CCC2	nt	nt	0	nt	nt	0	nt	nt

From PubChem
